Results on 1 molecule are retold here after ChEMBL document CHEMBL4350961, “Discovery of Pyrrolo[3,2- d]pyrimidin-4-one Derivatives as a New Class of Potent and Cell-Active Inhibitors of P300/CBP-Associated Factor Bromodomain” (J Med Chem, 2019).

The source made the active and inactive calls. The rule behind the calls is not given here.

In assay [1] the target is Chromatin remodeling regulator CECR2 (Homo sapiens) (UniProt Q9BXF3). Nature of the assay: Binding affinity to human partial length CECR2 (P423 to D543 residues) expressed in bacterial expression system at 1 uM by BROMOscan assay. In short, it runs like this:
(§1)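 BROMOscan bromodomain cross-screen run by an outside service, compound at 1 µM against 32 recombinant bromodomains. Binding given as percent of control.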

Assay [2] relates to Mast/stem cell growth factor receptor Kit (Homo sapiens), P10721 [D816H]. As to the kind of experiment: Inhibition of recombinant human c-Kit D816H mutant (544 to end residues) at 10 uM using GGMEDIYFEFMGGKKK as substrate measured after 40 mins in presence of [gamma33P]ATP by scintillation counting method.
In assay [3] the target is Serine/threonine-protein kinase mTOR (Homo sapiens) (UniProt P42345). As to the kind of experiment: Inhibition of recombinant full-length human mTOR at 10 uM measured after 40 mins in presence of [gamma33P]ATP by scintillation counting method.
Assay [4] has as its target Ephrin type-A receptor 3 (Homo sapiens) (UniProt P29320). Nature of the assay: Inhibition of recombinant human EphA3 (578 to end residues) at 10 uM using poly(Glu, Tyr) 4:1 as substrate measured after 40 mins in presence of [gamma33P]ATP by scintillation counting method.
Assay [5] concerns the target Homeodomain-interacting protein kinase 1 (Homo sapiens) (UniProt Q86Z02). As to the kind of experiment: Inhibition of recombinant human activated HIPK1 (158 to 555 residues) at 10 uM using myelin basic protein as substrate measured after 40 mins in presence of [gamma33P]ATP by scintillation counting method.
Assay [6] has as its target Histone acetyltransferase p300 (Homo sapiens) (UniProt Q09472). Nature of the assay: Binding affinity to human partial length EP300 (A1040 to G1161 residues) expressed in bacterial expression system at 1 uM by BROMOscan assay. In short, it runs like this: as §1
Assay [7] has as its target Cyclin-dependent kinase 5/CDK5 activator 1 (Homo sapiens) (UniProt Q00535+Q15078). As to the kind of experiment: Inhibition of recombinant full-length human CDK5/p35 at 10 uM using histone H1 as substrate measured after 40 mins in presence of [gamma33P]ATP by scintillation counting method. In kind it is protein-complex assay.
The target in assay [8] is Tyrosine-protein kinase Fes/Fps (Homo sapiens) (UniProt P07332). As to the kind of experiment: Inhibition of recombinant human FES (2 to end residues) at 10 uM using poly(Glu, Tyr) 4:1 as substrate measured after 40 mins in presence of [gamma33P]ATP by scintillation counting method.
The test system of assay [9] is Tyrosine-protein kinase Blk (Homo sapiens), P51451 [UNDEFINED MUTATION]. As to the kind of experiment: Inhibition of full-length recombinant human BLK M287V mutant at 10 uM using poly(Glu, Tyr) 4:1 as substrate measured after 40 mins in presence of [gamma33P]ATP by scintillation counting method. Put shortly:
(§2)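 Kinase panel of 422 kinases screened by Eurofins KinaseProfiler at a single test-compound concentration of 10 µM.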

The species named for the next assay is Homo sapiens. As to the kind of experiment: Inhibition of recombinant human Flt4 V1128L/H1146R mutant (800 to end residues) at 10 uM using GGEEEEYFELVKKKK as substrate measured after 40 mins in presence of [gamma33P]ATP by scintillation counting method.
In assay [10] the test system is Epidermal growth factor receptor (Homo sapiens), P00533 [L858R,T790M]. As to the kind of experiment: Inhibition of recombinant human EGFR T790M/L858R mutant (696 to end residues) at 10 uM using GGMEDIYFEFMGGKKK as substrate measured after 40 mins in presence of [gamma33P]ATP by scintillation counting method.
Assay [11] has as its target Serine/threonine-protein kinase MRCK alpha (Homo sapiens) (UniProt Q5VT25). As to the kind of experiment: Inhibition of recombinant human MRCKalpha (1 to 473 residues) at 10 uM using KKRNRTLTV as substrate measured after 40 mins in presence of [gamma33P]ATP by scintillation counting method.
Assay [12] concerns the target Serine/threonine-protein kinase 3 (Homo sapiens) (UniProt Q13188). Nature of the assay: Inhibition of recombinant full-length human MST2 (2 to end residues) at 10 uM using myelin basic protein as substrate measured after 40 mins in presence of [gamma33P]ATP by scintillation counting method.
The subject of assay [13] is Mitogen-activated protein kinase 14 (Homo sapiens), Q16539 [T106M]. Nature of the assay: Inhibition of recombinant full-length human SAPK2a T106M mutant at 10 uM using myelin basic protein as substrate measured after 40 mins in presence of [gamma33P]ATP by scintillation counting method.
In assay [14] the target is Phosphatidylinositol 4-phosphate 5-kinase type-1 gamma (Homo sapiens) (UniProt O60331). As to the kind of experiment: Inhibition of recombinant full-length human PIP5K1gamma at 10 uM using phosphatidylinositol 4-phosphate as substrate measured after 40 mins by HTRF assay. (In general: TR-FRET usually uses a lanthanide donor and a delayed reading to cut background.)
Assay [15] relates to SNF-related serine/threonine-protein kinase (Homo sapiens), Q9NRH2 [UNDEFINED MUTATION]. Nature of the assay: Inhibition of human SNRK E97G/P116A mutant (65 to 409 residues) using KKLRRTLSFAEPG as substrate measured after 40 mins in presence of [gamma33P]ATP by scintillation counting method. Put shortly:
as §2

Assay [16] has as its target Myosin light chain kinase, smooth muscle (Homo sapiens) (UniProt Q15746). Nature of the assay: Inhibition of recombinant human MLCK (1425 to 1771 residues) at 10 uM using […] as substrate measured after 40 mins in presence of [gamma33P]ATP by scintillation counting method.
Assay [17] deals with Tribbles homolog 2 (Homo sapiens) (UniProt Q92519). As to the kind of experiment: Inhibition of recombinant full-length human TRB2 at 10 uM using RRRFRPASPLRGPPK as substrate measured after 120 mins in presence of [gamma33P]ATP by scintillation counting method.
Assay [18] deals with Tyrosine-protein kinase CSK (Homo sapiens) (UniProt P41240). As to the kind of experiment: Inhibition of full-length recombinant human CSK at 10 uM using poly(Glu, Tyr) 4:1 as substrate measured after 40 mins in presence of [gamma33P]ATP by scintillation counting method. In short, it runs like this: as §2
In assay [19] the target is Insulin receptor (Homo sapiens) (UniProt P06213). Nature of the assay: Inhibition of recombinant human activated IR (1005 to 1310 residues) at 10 uM using KKKSPGEYVNIEFG as substrate measured after 40 mins in presence of [gamma33P]ATP by scintillation counting method.
For assay [20], the target named is Serine/threonine-protein kinase pim-1 (Homo sapiens) (UniProt P11309). Nature of the assay: Inhibition of recombinant full-length human Pim1 at 10 uM using KKRNRTLTV as substrate measured after 40 mins in presence of [gamma33P]ATP by scintillation counting method.
Assay [21] has as its target Proto-oncogene tyrosine-protein kinase Src (Homo sapiens) (UniProt P12931). Nature of the assay: Inhibition of human Src (1 to 530 residues) using GGEEEEYFELVKKKK as substrate measured after 40 mins in presence of [gamma33P]ATP by scintillation counting method.
Assay [22] has as its target Tyrosine-protein kinase HCK (Homo sapiens) (UniProt P08631). Nature of the assay: Inhibition of recombinant human activated HCK (230 to 497 residues) at 10 uM using GGMEDIYFEFMGGKKK as substrate measured after 40 mins in presence of [gamma33P]ATP by scintillation counting method.

Chain of Chromatin remodeling regulator CECR2 (Homo sapiens) (Q9BXF3 whole entry, looked up, the tested form may be a part): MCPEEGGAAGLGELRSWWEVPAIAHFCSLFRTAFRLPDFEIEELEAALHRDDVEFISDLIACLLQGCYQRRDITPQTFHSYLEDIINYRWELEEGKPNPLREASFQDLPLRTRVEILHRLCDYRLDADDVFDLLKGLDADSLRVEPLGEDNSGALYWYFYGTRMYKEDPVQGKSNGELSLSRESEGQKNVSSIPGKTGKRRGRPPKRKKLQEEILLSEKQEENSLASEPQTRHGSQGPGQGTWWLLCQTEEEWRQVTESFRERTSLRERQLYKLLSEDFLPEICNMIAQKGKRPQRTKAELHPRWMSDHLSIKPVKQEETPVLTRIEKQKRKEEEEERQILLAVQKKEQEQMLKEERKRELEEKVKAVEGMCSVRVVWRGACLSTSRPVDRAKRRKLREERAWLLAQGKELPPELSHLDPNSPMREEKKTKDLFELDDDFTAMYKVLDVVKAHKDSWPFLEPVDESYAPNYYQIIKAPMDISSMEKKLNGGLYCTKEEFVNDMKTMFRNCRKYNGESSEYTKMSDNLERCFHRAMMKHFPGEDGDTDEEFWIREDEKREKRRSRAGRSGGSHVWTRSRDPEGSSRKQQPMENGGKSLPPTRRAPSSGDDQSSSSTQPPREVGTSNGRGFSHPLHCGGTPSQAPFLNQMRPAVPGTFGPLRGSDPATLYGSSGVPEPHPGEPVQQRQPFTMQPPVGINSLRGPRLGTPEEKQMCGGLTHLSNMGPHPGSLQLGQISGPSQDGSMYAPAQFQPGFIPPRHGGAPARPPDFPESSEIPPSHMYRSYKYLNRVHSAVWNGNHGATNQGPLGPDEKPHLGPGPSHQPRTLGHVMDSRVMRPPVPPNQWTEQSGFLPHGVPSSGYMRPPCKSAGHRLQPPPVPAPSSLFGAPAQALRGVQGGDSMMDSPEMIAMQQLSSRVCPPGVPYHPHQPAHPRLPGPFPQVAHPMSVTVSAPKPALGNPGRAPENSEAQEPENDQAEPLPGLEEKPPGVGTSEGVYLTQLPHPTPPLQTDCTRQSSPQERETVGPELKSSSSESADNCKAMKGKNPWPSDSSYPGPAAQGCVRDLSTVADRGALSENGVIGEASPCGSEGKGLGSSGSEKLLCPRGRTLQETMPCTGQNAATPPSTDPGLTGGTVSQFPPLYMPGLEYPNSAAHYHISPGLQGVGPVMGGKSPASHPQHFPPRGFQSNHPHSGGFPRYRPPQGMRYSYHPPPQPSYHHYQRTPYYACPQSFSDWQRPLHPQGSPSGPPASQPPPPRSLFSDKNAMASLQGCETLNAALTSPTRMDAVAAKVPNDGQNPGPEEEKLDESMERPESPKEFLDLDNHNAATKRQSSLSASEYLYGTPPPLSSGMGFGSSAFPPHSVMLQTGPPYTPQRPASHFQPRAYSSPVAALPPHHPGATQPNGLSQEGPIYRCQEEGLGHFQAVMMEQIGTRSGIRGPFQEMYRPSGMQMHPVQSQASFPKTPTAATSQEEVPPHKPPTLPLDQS
Chain of Myosin light chain kinase, smooth muscle (Homo sapiens) (Q15746 whole entry, the tested form may be a part): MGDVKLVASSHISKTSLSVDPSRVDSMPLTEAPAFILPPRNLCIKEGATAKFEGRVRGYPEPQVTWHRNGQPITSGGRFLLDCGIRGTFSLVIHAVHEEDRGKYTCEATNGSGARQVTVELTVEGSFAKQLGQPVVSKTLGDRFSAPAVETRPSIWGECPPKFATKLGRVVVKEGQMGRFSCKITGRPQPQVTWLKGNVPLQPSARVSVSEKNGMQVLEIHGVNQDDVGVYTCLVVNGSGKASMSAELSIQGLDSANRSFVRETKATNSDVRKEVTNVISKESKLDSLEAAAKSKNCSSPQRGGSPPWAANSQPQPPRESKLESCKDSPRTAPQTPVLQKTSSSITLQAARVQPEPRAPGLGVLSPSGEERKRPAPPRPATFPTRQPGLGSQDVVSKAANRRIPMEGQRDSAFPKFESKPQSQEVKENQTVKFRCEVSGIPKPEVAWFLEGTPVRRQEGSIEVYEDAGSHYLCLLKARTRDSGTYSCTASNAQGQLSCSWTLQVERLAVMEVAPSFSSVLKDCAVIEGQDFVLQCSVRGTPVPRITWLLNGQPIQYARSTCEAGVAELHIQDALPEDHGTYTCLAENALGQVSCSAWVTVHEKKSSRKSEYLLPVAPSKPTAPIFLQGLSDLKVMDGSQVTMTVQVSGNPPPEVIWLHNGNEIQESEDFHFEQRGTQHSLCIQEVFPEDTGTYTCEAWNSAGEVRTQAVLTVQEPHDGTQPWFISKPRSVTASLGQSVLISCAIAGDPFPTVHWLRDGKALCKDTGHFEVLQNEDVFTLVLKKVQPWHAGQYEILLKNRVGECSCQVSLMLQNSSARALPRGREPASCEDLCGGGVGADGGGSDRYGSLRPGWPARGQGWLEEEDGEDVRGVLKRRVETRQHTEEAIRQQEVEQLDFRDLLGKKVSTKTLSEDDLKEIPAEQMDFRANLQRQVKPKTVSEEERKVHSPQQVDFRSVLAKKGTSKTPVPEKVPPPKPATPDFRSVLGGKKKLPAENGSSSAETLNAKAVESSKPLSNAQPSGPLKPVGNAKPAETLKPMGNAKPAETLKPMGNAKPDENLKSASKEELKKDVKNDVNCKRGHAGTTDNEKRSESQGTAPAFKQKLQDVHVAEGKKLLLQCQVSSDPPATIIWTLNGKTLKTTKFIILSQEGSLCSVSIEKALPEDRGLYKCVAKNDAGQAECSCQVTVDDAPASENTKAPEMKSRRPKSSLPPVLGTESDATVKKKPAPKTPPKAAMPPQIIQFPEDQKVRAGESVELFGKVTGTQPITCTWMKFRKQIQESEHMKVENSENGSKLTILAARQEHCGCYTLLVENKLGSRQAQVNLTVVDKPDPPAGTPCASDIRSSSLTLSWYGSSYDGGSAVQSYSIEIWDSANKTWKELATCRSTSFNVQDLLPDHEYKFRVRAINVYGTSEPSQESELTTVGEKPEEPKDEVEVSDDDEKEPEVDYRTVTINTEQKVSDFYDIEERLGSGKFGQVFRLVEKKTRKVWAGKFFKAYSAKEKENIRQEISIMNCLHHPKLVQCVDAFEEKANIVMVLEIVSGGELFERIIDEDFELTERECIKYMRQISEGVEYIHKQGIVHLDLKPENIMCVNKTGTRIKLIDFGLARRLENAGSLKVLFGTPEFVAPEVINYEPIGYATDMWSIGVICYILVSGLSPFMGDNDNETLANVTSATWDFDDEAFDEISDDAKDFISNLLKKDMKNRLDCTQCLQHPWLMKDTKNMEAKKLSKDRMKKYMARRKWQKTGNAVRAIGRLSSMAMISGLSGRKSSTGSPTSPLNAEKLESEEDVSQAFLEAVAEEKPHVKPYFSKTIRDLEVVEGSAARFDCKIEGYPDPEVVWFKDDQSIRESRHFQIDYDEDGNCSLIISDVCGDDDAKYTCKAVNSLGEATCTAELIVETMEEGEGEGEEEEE
Chain of Ephrin type-A receptor 3 (Homo sapiens) (P29320 whole entry, the tested form may be a part): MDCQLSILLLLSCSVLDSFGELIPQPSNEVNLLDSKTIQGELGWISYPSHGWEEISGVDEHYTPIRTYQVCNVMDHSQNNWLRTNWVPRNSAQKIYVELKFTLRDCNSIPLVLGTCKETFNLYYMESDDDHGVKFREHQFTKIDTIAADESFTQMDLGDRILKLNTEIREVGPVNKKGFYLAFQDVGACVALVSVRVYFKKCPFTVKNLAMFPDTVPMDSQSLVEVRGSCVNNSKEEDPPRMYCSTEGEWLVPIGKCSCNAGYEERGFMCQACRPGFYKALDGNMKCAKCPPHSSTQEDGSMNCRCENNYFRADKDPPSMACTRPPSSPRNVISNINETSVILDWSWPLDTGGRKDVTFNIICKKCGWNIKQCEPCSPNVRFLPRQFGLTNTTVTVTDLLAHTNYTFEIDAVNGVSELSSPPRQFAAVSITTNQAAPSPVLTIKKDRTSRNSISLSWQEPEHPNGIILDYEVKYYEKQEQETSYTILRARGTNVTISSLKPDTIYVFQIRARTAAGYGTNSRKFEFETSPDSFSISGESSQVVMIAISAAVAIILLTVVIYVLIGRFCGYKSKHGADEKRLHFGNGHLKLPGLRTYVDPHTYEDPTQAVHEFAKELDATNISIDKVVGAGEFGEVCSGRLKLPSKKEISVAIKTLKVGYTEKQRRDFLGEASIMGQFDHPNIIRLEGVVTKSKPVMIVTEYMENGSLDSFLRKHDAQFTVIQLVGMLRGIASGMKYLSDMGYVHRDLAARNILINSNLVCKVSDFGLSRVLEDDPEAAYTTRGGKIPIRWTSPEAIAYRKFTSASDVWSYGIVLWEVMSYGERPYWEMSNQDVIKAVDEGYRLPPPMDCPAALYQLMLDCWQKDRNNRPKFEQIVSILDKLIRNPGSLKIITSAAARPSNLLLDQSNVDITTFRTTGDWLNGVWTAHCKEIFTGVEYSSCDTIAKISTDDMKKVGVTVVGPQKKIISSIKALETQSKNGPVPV
Chain of Tyrosine-protein kinase CSK (Homo sapiens) (P41240 2-450 limits assumed): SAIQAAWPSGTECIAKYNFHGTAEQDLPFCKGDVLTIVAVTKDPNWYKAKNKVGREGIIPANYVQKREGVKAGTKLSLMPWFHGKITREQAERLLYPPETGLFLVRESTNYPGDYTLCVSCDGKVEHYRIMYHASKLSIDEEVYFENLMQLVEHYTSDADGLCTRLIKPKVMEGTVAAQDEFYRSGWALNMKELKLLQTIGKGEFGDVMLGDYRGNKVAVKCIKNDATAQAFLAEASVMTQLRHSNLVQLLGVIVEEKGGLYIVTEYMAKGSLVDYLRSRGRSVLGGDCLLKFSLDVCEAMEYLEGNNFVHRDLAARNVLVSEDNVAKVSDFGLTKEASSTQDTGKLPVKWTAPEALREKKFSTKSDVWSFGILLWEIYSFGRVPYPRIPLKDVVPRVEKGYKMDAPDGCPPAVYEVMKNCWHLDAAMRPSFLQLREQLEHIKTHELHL

`CN1C[C@H](Nc2nc3cc[nH]c3c(=O)n2C)C[C@H](c2ccc3c(c2)OCCO3)C1`: the result in assay [1] was Active. In addition, the inhibition entry in assay [2], in [3], in [4], in [5], in assay [7] and in assay [8] was “inactive” in each case. Further, the inhibition result (in assay [9]; in the assay listed under Homo sapiens; in assay [10]; in assay [11]; in assay [12]; in assay [13]) was “inactive” each time. For the same molecule, the inhibition result in assay [14], in assay [15], in assay [16], in assay [17], in assay [18] and in [19] was “inactive” each time. The inhibition result in assay [20], in [21] and in assay [22] was “inactive” in each case. Moreover, in assay [6], the outcome was inactive.
